In ChEMBL document CHEMBL1909618, “Non-steroidal dissociated glucocorticoid agonists: indoles as A-ring mimetics and function-regulating pharmacophores” (Bioorg Med Chem Lett, 2011):

What was measured:
Glucocorticoid receptor [1] = target: T1, Glucocorticoid receptor (Homo sapiens, UniProt P04150); assay: Agonist activity at glucocorticoid receptor in HFF assessed as inhibition of IL1-induced IL-6 production after 18 to 24 hrs; assay type: functional
T1 sequence (P04150 whole entry): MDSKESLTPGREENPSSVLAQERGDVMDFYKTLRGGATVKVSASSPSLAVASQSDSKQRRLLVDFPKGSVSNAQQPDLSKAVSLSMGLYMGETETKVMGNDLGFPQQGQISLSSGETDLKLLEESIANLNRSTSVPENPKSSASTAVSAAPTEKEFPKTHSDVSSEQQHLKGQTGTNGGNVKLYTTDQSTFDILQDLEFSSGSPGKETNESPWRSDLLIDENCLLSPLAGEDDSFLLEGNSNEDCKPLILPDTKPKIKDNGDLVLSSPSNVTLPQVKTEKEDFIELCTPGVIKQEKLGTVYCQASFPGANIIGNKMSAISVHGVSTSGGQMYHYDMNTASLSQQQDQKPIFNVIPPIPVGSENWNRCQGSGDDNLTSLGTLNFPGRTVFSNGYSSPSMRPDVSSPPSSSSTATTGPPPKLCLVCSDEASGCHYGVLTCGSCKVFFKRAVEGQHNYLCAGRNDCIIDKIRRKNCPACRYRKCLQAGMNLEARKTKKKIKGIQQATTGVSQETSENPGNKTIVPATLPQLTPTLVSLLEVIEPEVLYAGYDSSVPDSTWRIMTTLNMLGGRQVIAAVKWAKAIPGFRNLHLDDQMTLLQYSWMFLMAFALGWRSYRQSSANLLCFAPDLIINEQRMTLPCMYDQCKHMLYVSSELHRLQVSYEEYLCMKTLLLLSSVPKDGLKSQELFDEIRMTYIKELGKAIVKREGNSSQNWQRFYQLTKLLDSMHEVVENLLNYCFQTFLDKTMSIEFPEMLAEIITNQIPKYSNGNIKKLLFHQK

[2] = target: T2, Glucocorticoid receptor (Homo sapiens) (UniProt P04150); assay: Transactivation activity of glucocorticoid receptor in HFF assessed as induction of aromatase activity by measuring beta-estradiol activity after 18 to 24 hrs by ELISA relative to Dexamethasone
T2 sequence (whole entry): T1 sequence (P04150 whole entry)

Glucocorticoid receptor [3] = target: T1, Glucocorticoid receptor; assay: Displacement of tetramethylrhodamine-labeled Dexamethasone from human recombinant glucocorticoid receptor expressed in baculovirus infected insect cells by fluorescence polarization assay
Progesterone receptor = target: T3, Progesterone receptor (Homo sapiens, UniProt P06401); assay: Displacement of tetramethylrhodamine-labeled RU-486 from human recombinant progesterone receptor expressed in baculovirus infected insect cells by fluorescence polarization assay
T3 sequence (P06401 whole entry): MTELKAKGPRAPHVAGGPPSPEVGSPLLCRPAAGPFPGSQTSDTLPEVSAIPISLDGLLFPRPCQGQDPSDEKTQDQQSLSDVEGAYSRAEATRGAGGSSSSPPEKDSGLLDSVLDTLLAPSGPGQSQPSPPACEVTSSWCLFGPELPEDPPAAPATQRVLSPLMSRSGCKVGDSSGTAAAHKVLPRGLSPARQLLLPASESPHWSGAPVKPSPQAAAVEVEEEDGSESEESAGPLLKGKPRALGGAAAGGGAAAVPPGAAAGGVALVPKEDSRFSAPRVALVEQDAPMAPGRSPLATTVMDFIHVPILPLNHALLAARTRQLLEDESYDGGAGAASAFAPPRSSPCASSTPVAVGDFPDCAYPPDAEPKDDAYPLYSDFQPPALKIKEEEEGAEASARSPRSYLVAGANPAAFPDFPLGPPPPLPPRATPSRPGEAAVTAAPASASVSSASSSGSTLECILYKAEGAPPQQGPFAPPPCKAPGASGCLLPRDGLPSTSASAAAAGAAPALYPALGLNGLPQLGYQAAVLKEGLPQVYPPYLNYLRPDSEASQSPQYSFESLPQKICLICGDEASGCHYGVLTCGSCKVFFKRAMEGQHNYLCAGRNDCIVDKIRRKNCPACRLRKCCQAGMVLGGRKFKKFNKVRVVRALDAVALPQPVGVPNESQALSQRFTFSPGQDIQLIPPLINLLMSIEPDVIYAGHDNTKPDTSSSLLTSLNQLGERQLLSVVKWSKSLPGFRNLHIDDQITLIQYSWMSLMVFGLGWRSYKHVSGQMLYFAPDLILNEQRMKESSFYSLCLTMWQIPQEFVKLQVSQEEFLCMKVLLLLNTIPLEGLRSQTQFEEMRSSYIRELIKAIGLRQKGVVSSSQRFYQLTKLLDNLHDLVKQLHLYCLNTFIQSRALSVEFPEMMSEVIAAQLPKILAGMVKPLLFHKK
Procedure, shortened: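 Fluorescence polarization competition assays with recombinant human receptors in lysates of baculovirus-infected insect cells. Reactions contained 1% DMSO and ran 1 h at room temperature.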

Mus musculus = assay: Antiinflammatory activity in mouse plasma assessed as inhibition of LPS-induced TNFalpha production at 10 mg/kg, po administered 1 hr before LPS challenge measured after 1 hr; assay type: functional
Procedure, shortened: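 Mice received compound orally in Cremophor RH 1 h before LPS challenge. Plasma TNF-α was measured 1 h after challenge. n = 8 per group; doses were 3 and 10 mg/kg.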

COc1ccc(F)cc1C(C)(C)C[C@@](O)(Cc1cc2ccccc2[nH]1)C(F)(F)F
IC50 (Glucocorticoid receptor [1]): 6 nM
Efficacy [2]: 98%
IC50 (Glucocorticoid receptor [3]): 10 nM
IC50 (Progesterone receptor): 207 nM
inhibition in vivo at 10 mg/kg (Mus musculus): 35%

CC(C)(C[C@@](O)(Cc1cc2ccc(C#N)cc2[nH]1)C(F)(F)F)c1cc(S(C)(=O)=O)cc2c1OCC2
IC50 (Glucocorticoid receptor [1]): 28 nM
Efficacy [2]: 74%
IC50 (Glucocorticoid receptor [3]): 2 nM
IC50 (Progesterone receptor): 745 nM
inhibition in vivo at 10 mg/kg (Mus musculus): 88%
